Usually fraction unbound stands for the share of the substance not bound to proteins or other matrix. One may read the logD as the decadic logarithm of the distribution of all forms, ionised or not, between an organic phase and buffer at a given pH.

From ChEMBL document CHEMBL3085643, “Synthesis and evaluation in monkey of [(18)F]4-fluoro-N-methyl-N-(4-(6-(methylamino)pyrimidin-4-yl)thiazol-2-yl)benzamide ([(18)F]FIMX): a promising radioligand for PET imaging of brain metabotropic glutamate receptor 1 (mGluR1)” (J Med Chem, 2013) come the findings set out here.

For data set [1], the system named is Brain. Nature of the data set: Biodistribution in iv dosed rhesus monkey brain measured at 90 mins by PET analysis relative to control. In kind it is ADME, organism-based, Macaca mulatta. The settings on record: in vivo, 1.5 h. In short, it runs like this:
(§1)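 Baseline scans in rhesus monkey given the [18F] radioligand i.v. (4.6–6.58 mCi; specific activity 1.67–4.18 Ci/μmol at injection). Ketamine 10 mg/kg i.m. induction, then 1.6% isoflurane/98.4% O2, with the head in a stereotaxic frame. microPET Focus 220 scanning for 120 min in 33 frames (30 s–5 min). Regional uptake, including isocontour-delineated cerebellar grey matter, expressed as SUV.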

Data set [2] relates to Plasma. Nature of the data set: Biodistribution in rhesus monkey plasma at 5.24 mCi, iv after 60 mins by radio-HPLC analysis. The format is ADME, organism-based, Macaca mulatta. The settings on record: in vivo, 1 h. In short, it runs like this:
(§2)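 Single rhesus monkey (7.0 kg) given the radioligand iv (5.24 mCi; 1.4 nmol/kg). Venous blood drawn at 10, 30, 60 and 120 min. Separated plasma analysed by radio-HPLC on a C18 radial-compression column, eluted at 2.0 mL/min with MeOH:H₂O:Et₃N (65:35:0.1). Parent and radiometabolites given as percent of plasma radioactivity; blood-component radioactivity expressed as SUV; decay-corrected.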

Data set [3] relates to Plasma. Nature of the data set: Biodistribution in rhesus monkey plasma assessed as radiometabolite [18F]-E level at 5.24 mCi, iv after 60 mins by radio-HPLC analysis. In kind it is ADME, organism-based, Macaca mulatta. The settings on record: in vivo, 1 h. In short, it runs like this: as §2
Data set [4] concerns Plasma. Nature of the data set: Biodistribution in rhesus monkey plasma assessed as radiometabolite [18F]-D level at 5.24 mCi, iv after 60 mins by radio-HPLC analysis. The format is ADME, organism-based, Macaca mulatta. To be noted: in vivo, 1 h. In short, it runs like this:
as §2

Data set [5] relates to Plasma. Put plainly: Biodistribution in rhesus monkey plasma assessed as radiometabolite [18F]-C level at 5.24 mCi, iv after 60 mins by radio-HPLC analysis. The format is ADME, organism-based, Macaca mulatta. To be noted: in vivo, 1 h. In short, it runs like this: as §2
Data set [6] has as its system Plasma. Nature of the data set: Biodistribution in rhesus monkey plasma assessed as radiometabolite [18F]-B level at 5.24 mCi, iv after 60 mins by radio-HPLC analysis. The settings on record: in vivo, 1 h. The format is ADME, organism-based, Macaca mulatta. In short, it runs like this: as §2
Data set [7] deals with Plasma. Nature of the data set: Biodistribution in rhesus monkey plasma assessed as radiometabolite [18F]-A level at 5.24 mCi, iv after 60 mins by radio-HPLC analysis. The settings on record: in vivo, 1 h. The format is ADME, organism-based, Macaca mulatta. In short, it runs like this: as §2
The subject of data set [8] is Plasma. Put plainly: Biodistribution in rhesus monkey plasma at 5.24 mCi, iv after 2 hrs by radio-HPLC analysis. In kind it is ADME, organism-based, Macaca mulatta. The settings on record: in vivo. In short, it runs like this: as §2
Data set [9] concerns Plasma. Nature of the data set: Biodistribution in rhesus monkey plasma at 5.24 mCi, iv measured at 31 mins by radio-HPLC analysis. In kind it is ADME, organism-based, Macaca mulatta. To be noted: in vivo. In short, it runs like this:
as §2

The subject of another data set is Blood. Put plainly: Biodistribution in rhesus monkey whole blood at 5.24 mCi, iv up to 150 mins by radio-HPLC analysis. To be noted: in vivo, 2 h, in the assay text read “120 mins” for “150 mins”. In kind it is ADME, organism-based, Macaca mulatta. The method, boiled down: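 Venous blood sampled after iv injection of radioligand (5.24 mCi; 1.4 nmol/kg) in one 7.0 kg rhesus monkey. Whole-blood radioactivity was gamma-counted, decay-corrected and expressed as SUV.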

A short description of data set [10]: Fraction unbound in human plasma by radio-HPLC analysis. The format is ADME, cell-free.
Data set [11] in a line: Fraction unbound in rhesus monkey plasma by radio-HPLC analysis. In kind it is ADME, cell-free, Macaca mulatta.
Data set [12] in a line: Metabolic stability in rhesus monkey plasma assessed as compound remaining after 30 mins by radio-HPLC analysis. The format is ADME, cell-free, Macaca mulatta. To be noted: read-out: Stability. The method, boiled down: (§3)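 Radioligand incubated in rhesus monkey whole blood or plasma at room temperature for at least 30 min. Blood lysed with water for 30 s; samples deproteinized with MeCN and spun at 10,000 g. Supernatants analysed by radio-HPLC; precipitates counted to give extraction efficiency. Percent unchanged parent divided by radiochemical purity.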

A short description of data set [13]: Metabolic stability in rhesus monkey whole blood assessed as compound remaining after 30 mins by radio-HPLC analysis. The format is ADME, tissue-based, Macaca mulatta. To be noted: read-out: Stability. The method, boiled down:
as §3

Data set [14] is described as follows: Biodistribution in iv dosed rhesus monkey skull by PET analysis. In kind it is ADME, organism-based, Macaca mulatta. The settings on record: in vivo. In short, it runs like this: (§4)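 Baseline brain PET in rhesus monkey: radioligand given intravenously (4.6–6.58 mCi; specific activity 1.67–4.18 Ci/μmol at injection). Ketamine induction (10 mg/kg, i.m.), then 1.6% isoflurane in O₂; head held in a stereotaxic frame. Scan run 120 min in 33 frames (30 s–5 min). Regional uptake taken from regions of interest, cerebellar grey matter delineated by isocontour, expressed as SUV; decay-corrected.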

For data set [15], the system named is Brain. Put plainly: Biodistribution in iv dosed rhesus monkey brain administered 30 mins prior to […]-challenge by PET analysis. The settings on record: in vivo, 0.5 h, in the assay text read “mGluR5 ligand” for “mGluR1 ligand”. In kind it is ADME, organism-based, Macaca mulatta. In short, it runs like this: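 Third rhesus monkey (8.1 kg): the mGluR5-selective ligand MTEP (5 mg/kg) given i.v. 30 min after the i.v. [18F] radioligand. Anesthesia was ketamine then isoflurane, with the head in a stereotaxic frame. A 120-min microPET acquisition in 33 frames was run, and regional washout expressed as SUV.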

Data set [16] relates to Brain. Nature of the data set: Biodistribution in iv dosed rhesus monkey brain administered 30 mins prior to mGluR1 antagonist JNJ-16259685-challenge by PET analysis. The format is organism-based, Macaca mulatta. To be noted: in vivo, 0.5 h. In short, it runs like this: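 Displacement challenge in a second rhesus monkey: JNJ-16259685 (3 mg/kg) given i.v. 30 min after the i.v. [18F] radioligand injection. Anesthesia was ketamine 10 mg/kg i.m. then 1.6% isoflurane. The brain was scanned with microPET for 120 min in 33 frames, and regional radioactivity expressed as SUV.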

The test system of data set [17] is Brain. Put plainly: Biodistribution in iv dosed rhesus monkey brain measured up to 120 mins by PET analysis. The format is ADME, organism-based, Macaca mulatta. To be noted: in vivo, 2 h. The method, boiled down:
as §1

The test system of data set [18] is Brain. Nature of the data set: Biodistribution in iv dosed rhesus monkey brain administered 5 mins post mGluR1 antagonist JNJ-16259685-challenge by PET analysis. The format is organism-based, Macaca mulatta. To be noted: in vivo. In short, it runs like this:
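Receptor preblock in the baseline monkey on a separate day: JNJ-16259685 (3 mg/kg) given i.v. 5 min before the i.v. [18F] radioligand (4.6–6.58 mCi). Under ketamine/isoflurane anesthesia in a stereotaxic frame, the brain was scanned with microPET for 120 min in 33 frames. Regional time–activity curves expressed as SUV.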

Data set [19] in a line: Biodistribution in iv dosed rhesus monkey cerebellum measured at 2 hrs by PET analysis. The format is ADME, organism-based, Macaca mulatta. The settings on record: in vivo. In short, it runs like this:
as §4

The nature of data set [20]: Biodistribution in iv dosed rhesus monkey cerebellum measured at 90 mins by PET analysis. The format is ADME, organism-based, Macaca mulatta. To be noted: in vivo, 1.5 h. In short, it runs like this: as §4
The nature of data set [21]: Biodistribution in iv dosed rhesus monkey anterior cingulate by PET analysis. In kind it is ADME, organism-based, Macaca mulatta. To be noted: in vivo. The method, boiled down: as §1
Data set [22] is described as follows: Biodistribution in iv dosed rhesus monkey putamen by PET analysis. The format is ADME, organism-based, Macaca mulatta. To be noted: in vivo. The method, boiled down: as §4
For a further data set, the system named is Hippocampus. Nature of the data set: Biodistribution in iv dosed rhesus monkey hippocampus by PET analysis. The format is ADME, organism-based, Macaca mulatta. To be noted: in vivo. In short, it runs like this:
as §4

Data set [23] in a line: Biodistribution in iv dosed rhesus monkey frontal cortex by PET analysis. The settings on record: in vivo. In kind it is ADME, organism-based, Macaca mulatta. In short, it runs like this:
as §4

The nature of data set [24]: Biodistribution in iv dosed rhesus monkey thalamus by PET analysis. The format is ADME, organism-based, Macaca mulatta. To be noted: in vivo. In short, it runs like this: as §4
Data set [25] in a line: Octanol-sodium phosphate buffer distribution coefficient, log D of the compound at pH 7.4. The format is physicochemical. In short, it runs like this:
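Measured LogD of the [18F]-labelled compound: distribution between n-octanol and 0.15 M sodium phosphate buffer, pH 7.4; n = 6.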

The nature of data set [26]: Biodistribution in iv dosed rhesus monkey cerebellum measured at 12 mins by PET analysis. The settings on record: in vivo, 0.2 h. The format is ADME, organism-based, Macaca mulatta. The method, boiled down: as §4

Consider `CC(C)Nc1cc(-c2csc(N(C)C(=O)c3ccc([18F])cc3)n2)ncn1`, for which the Drug uptake with Brain [1] is listed as 17%.

Regarding `CNc1cc(-c2csc(N(C)C(=O)c3ccc([18F])cc3)n2)ncn1`, the Drug uptake was found to be 26% in the data set on Plasma [2]; 21% with Plasma [3]; 1% in the data set on Plasma [4]; 10% with Plasma [5]; 23% in the data set on Plasma [6]; 19% in the data set on Plasma [7]. Further, the Drug uptake entry is listed as “Active” in the data set with Plasma [8]; 31% with Plasma [9]; “Active” with Blood; “Not Active” in [14]; “Active” in the data set on Brain [15]; “Active” in the data set with Brain [16]. In addition, the Drug uptake result with Brain [17] and with Brain [18] was “Active” throughout. The fraction unbound was determined as 0.0114 in [10] and 0.0123 in data set [11]. For the same compound, the results for the remaining at 0.5 h in [12] and in data set [13] were 98.9% and 98.1%, respectively. Also, the SUV in data set [19] is 2.8; in data set [20] it was 3.32; in data set [21], 2.4; in data set [22], 2.5; in the data set on Hippocampus it was 2.5; in [23], 2.7. Besides, the SUV in data set [24] is given as 2.9; in data set [26], 5.3. In addition, the logD in data set [25] was determined as 2.52.
